ChEMBL document CHEMBL3525931, “Stereoselective interaction of pantoprazole with ABCG2. II. In vitro flux analysis” (Drug Metab Dispos, 2012)

Assays:
[1] = target: T1, Broad substrate specificity ATP-binding cassette transporter ABCG2 (Homo sapiens, UniProt Q9UNQ0); experiment: Observed permeability in MDCK2 cells expressing human ABCG2 assessed as ABCG2-mediated apical to basolateral transport at 10 uM after 0.5 to 1 hrs by HPLC method; type: ADME, cell-based; conditions: mdck-ii
T1 sequence (Q9UNQ0 whole entry): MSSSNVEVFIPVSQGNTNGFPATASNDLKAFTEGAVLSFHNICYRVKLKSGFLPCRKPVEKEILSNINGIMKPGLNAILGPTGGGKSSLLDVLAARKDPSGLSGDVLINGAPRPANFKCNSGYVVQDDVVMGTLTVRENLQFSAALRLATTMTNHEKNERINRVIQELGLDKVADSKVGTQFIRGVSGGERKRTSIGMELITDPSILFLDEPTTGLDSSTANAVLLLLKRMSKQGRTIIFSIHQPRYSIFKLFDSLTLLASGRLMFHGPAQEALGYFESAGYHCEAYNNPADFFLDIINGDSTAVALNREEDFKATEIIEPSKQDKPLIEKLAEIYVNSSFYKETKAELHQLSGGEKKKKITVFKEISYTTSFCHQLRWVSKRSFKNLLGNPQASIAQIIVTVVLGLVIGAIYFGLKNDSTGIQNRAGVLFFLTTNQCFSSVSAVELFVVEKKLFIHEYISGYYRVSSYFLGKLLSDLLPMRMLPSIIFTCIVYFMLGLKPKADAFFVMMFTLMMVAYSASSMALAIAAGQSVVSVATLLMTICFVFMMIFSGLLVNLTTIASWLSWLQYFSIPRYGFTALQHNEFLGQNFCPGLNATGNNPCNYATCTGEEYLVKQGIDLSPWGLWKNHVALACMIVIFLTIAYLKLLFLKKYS
How it was run: (§1)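 Mock (empty pcDNA3.1) or rat Abcg2/human ABCG2-transfected MDCKII, G418-selected, seeded on 3.0-μm Transwell filters at 1.0×10^6 cells/well, grown 4 days to TEER >200 Ω·cm². Single isomer loaded apical or basolateral in serum-free Opti-MEM I with 0.2 μCi/ml [3H]mannitol, 37°C 5% CO2. Receiver sampled at 0.5 and 1 h. Quantified by HPLC-UV 290 nm. Permeability = initial rate/(area × donor concentration). Efflux ratio = B→A rate / A→B rate. n = 3, mean ± S.D.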

[2] = target: T1, Broad substrate specificity ATP-binding cassette transporter ABCG2; experiment: Observed permeability in MDCK2 cells expressing human ABCG2 assessed as ABCG2-mediated apical to basolateral transport at 50 uM after 0.5 to 1 hrs by HPLC method; type: ADME, cell-based; conditions: mdck-ii; how it was run: as §1
[3] = target: T1, Broad substrate specificity ATP-binding cassette transporter ABCG2; experiment: Observed permeability in MDCK2 cells expressing human ABCG2 assessed as ABCG2-mediated apical to basolateral transport at 200 uM after 0.5 to 1 hrs by HPLC method; type: ADME, cell-based; conditions: mdck-ii; how it was run: as §1
[4] = target: T1, Broad substrate specificity ATP-binding cassette transporter ABCG2; experiment: Observed permeability in MDCK2 cells expressing human ABCG2 assessed as ABCG2-mediated basolateral to apical transport at 200 uM after 0.5 to 1 hrs by HPLC method; type: ADME, cell-based; conditions: mdck-ii; how it was run: as §1
[5] = target: T2, ABCG2 (Homo sapiens, UniProt Q9UNQ0); experiment: Asymmetry efflux ratio in MDCK2 cells expressing human ABCG2 assessed as ABCG2-mediated drug transport ratio at 30 uM after 0.5 to 1 hrs by HPLC method; type: ADME, cell-based; how it was run: as §1
T2 sequence (Q9UNQ0 whole entry): T1 sequence (Q9UNQ0 whole entry)

[6] = target: T2, ABCG2; experiment: Asymmetry efflux ratio in MDCK2 cells expressing human ABCG2 assessed as ABCG2-mediated drug transport ratio at 50 uM after 0.5 to 1 hrs by HPLC method; type: ADME, cell-based; how it was run: as §1
[7] = target: T3, Broad substrate specificity ATP-binding cassette transporter ABCG2 (Rattus norvegicus, UniProt Q80W57); experiment: Maximum drug transport rate in MDCK2 cells expressing rat ABCG2 assessed as ABCG2-mediated transport by HPLC method; type: ADME, cell-based; conditions: mdck-ii
T3 sequence (Q80W57 whole entry): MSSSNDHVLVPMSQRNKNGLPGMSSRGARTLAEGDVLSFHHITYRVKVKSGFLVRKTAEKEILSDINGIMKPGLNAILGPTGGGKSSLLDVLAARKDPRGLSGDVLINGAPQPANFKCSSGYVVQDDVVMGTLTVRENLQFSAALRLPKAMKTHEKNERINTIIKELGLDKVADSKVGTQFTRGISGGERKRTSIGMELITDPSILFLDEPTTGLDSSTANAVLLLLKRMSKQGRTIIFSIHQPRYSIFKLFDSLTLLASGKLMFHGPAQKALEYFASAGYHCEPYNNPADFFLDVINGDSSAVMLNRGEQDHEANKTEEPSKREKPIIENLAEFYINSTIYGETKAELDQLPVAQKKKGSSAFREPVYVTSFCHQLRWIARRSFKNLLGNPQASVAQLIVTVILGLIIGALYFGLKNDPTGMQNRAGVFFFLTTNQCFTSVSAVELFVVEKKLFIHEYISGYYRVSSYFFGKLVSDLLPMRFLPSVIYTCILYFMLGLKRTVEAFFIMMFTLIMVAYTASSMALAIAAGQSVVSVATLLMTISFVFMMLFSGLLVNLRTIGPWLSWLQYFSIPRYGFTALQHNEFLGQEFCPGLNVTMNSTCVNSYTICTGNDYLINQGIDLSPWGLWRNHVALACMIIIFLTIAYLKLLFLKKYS
How it was run: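 Kinetics came from the same Transwell bidirectional flux runs in rat Abcg2- or human ABCG2-MDCKII, with donor 3–200 μM single isomer. Cellular concentrations were predicted from a three-compartment model using PS_D from mock cells and PS_PC from mannitol. Apparent apical efflux permeability was fitted against predicted cellular concentration by saturable kinetics to give K_M and T_max.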

[8] = target: T3, Broad substrate specificity ATP-binding cassette transporter ABCG2; experiment: Observed permeability in MDCK2 cells expressing rat ABCG2 assessed as ABCG2-mediated basolateral to apical transport at 50 uM after 0.5 to 1 hrs by HPLC method; type: ADME, cell-based; conditions: mdck-ii
How it was run: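 rAbcg2-transfected MDCKII monolayers seeded at 1.0×10^6 cells/well on 3.0-μm filters, grown 4 days to TEER >200 Ω·cm². Serum-free Opti-MEM I on both sides. Individual PAN isomer plus 0.2 μCi/ml [3H]mannitol loaded basolaterally, 37°C, 5% CO2. Receiver sampled at 0.5 and 1 h, PAN quantified by HPLC-UV 290 nm. P_obs = initial transfer rate/(area × initial donor concentration). Mean ± S.D., n = 3.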

[9] = target: T4, ABCG2 (Rattus norvegicus, UniProt Q80W57); experiment: Asymmetry efflux ratio in MDCK2 cells expressing rat ABCG2 assessed as ABCG2-mediated drug transport ratio at 50 uM after 0.5 to 1 hrs by HPLC method; type: ADME, cell-based; how it was run: as §1
T4 sequence (Q80W57 whole entry): T3 sequence (Q80W57 whole entry)

[10] = Observed permeability in MDCK2 cells assessed as apical to basolateral transport at 30 uM after 0.5 to 1 hrs by HPLC method; type: ADME, cell-based, Canis lupus familiaris; conditions: dog, mdck-ii; how it was run: as §1
[11] = Observed permeability in MDCK2 cells assessed as basolateral to apical transport at 30 uM after 0.5 to 1 hrs by HPLC method; type: ADME, cell-based, Canis lupus familiaris; conditions: dog, mdck-ii; how it was run: as §1
[12] = Observed permeability in MDCK2 cells assessed as basolateral to apical transport at 200 uM after 0.5 to 1 hrs by HPLC method; type: ADME, cell-based, Canis lupus familiaris; conditions: dog, mdck-ii; how it was run: as §1
[13] = Asymmetry efflux ratio in MDCK2 cells assessed as drug transport ratio at 10 uM after 0.5 to 1 hrs by HPLC method; type: ADME, cell-based, Canis lupus familiaris, MDCK-II; conditions: dog, MDCK; how it was run: as §1
[14] = Asymmetry efflux ratio in MDCK2 cells assessed as drug transport ratio at 50 uM after 0.5 to 1 hrs by HPLC method; type: ADME, cell-based, Canis lupus familiaris, MDCK-II; conditions: dog, MDCK; how it was run: as §1

SMILES	Papp [1]	Papp [2]	Papp [3]	Papp [4]	efflux ratio at 30 µM [5]	efflux ratio at 50 µM [6]	Drug transport [7]	Papp [8]	efflux ratio at 50 µM [9]	Papp [10]	Papp [11]	Papp [12]	efflux ratio at 10 µM [13]	efflux ratio at 50 µM [14]
COc1ccnc(C[S@@+]([O-])c2nc3cc(OC(F)F)ccc3[nH]2)c1OC	42.2 uL/hr/cm2	79.6 uL/hr/cm2	126 uL/hr/cm2	179 uL/hr/cm2	5.5	2.45	7.86 nmol/hr.cm2	194 uL/hr/cm2	2.46	110 uL/hr/cm2	116 uL/hr/cm2	140 uL/hr/cm2	1.07	1.09
COc1ccnc(C[S@+]([O-])c2nc3cc(OC(F)F)ccc3[nH]2)c1OC	31.6 uL/hr/cm2	109 uL/hr/cm2	132 uL/hr/cm2	132 uL/hr/cm2	3.12	1.44	2.49 nmol/hr.cm2	137 uL/hr/cm2	1.26	116 uL/hr/cm2	123 uL/hr/cm2	135 uL/hr/cm2	1.06	1.04
